From ChEMBL document CHEMBL4619819, “Toward the Target: Tilorone, Quinacrine, and Pyronaridine Bind to Ebola Virus Glycoprotein” (ACS Med Chem Lett, 2020)

Experiments:
[1] = Binding affinity to Ebola virus glycoprotein assessed as dissociation constant incubated for 20 to 30 mins by microscale thermophoresis; design: species or system Ebolavirus
Method in brief: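 EBOV glycoprotein amine-labelled with RED-NHS dye, 2.5 nM final in 10 mM MES pH 5.0, 150 mM NaCl, 170 mM sodium malonate pH 5.2, plus 0.05% Tween 20 and 10 mM BME. 16-point 2-fold series from 250 μM to 7.629 nM, 2.5% DMSO final. Incubated 20–30 min. MST run at 20% excitation, high power, 23.0 °C, in quadruplicate. Kd from mass-action fit of Fnorm, with aggregated or outlier traces removed.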

[2] = system: Ebolavirus; assay: Antiviral activity against Ebolavirus infected in human HeLa cells assessed as reduction in viral replication incubated for 48 hrs by luminescence based assay; type: functional, organism-based; details: Orthoebolavirus

Question: Which Kd ([1]; read-out: Kd) does the source give for `CCN(CC)CCOc1ccc2c(c1)C(=O)c1cc(OCCN(CC)CC)ccc1-2` [TILORONE] here?
Answer: Its Kd is 731 nM.

Question: What about the IC50 [2] of the same compound?
Answer: Its IC50 is 1140 to 1480 nM.

Question: With `COc1ccc2nc3cc(Cl)ccc3c(Nc3cc(CN4CCCC4)c(O)c(CN4CCCC4)c3)c2n1` [PYRONARIDINE] as the compound, how does the Kd ([1]; read-out: Kd) read?
Answer: The Kd was 7340 nM.

Question: What about the IC50 [2] of the same compound?
Answer: The IC50 was 820 to 1300 nM.

Question: Which Kd [1] does the source give for `NC(=O)c1nc(F)cnc1O` [FAVIPIRAVIR] here?
Answer: The Kd was “Not Active”.

Question: For `CN(C)CCOc1ccc(/C(=C(/CCCl)c2ccccc2)c2ccccc2)cc1` [TOREMIFENE], which Kd ([1]; read-out: Kd) is on record?
Answer: Its Kd is 24800 nM.

Question: For `C[C@H]1[C@H](OC(=O)CCC(=O)O)O[C@@H]2O[C@@]3(C)CC[C@H]4[C@H](C)CC[C@@H]1[C@@]24OO3` [ARTESUNATE], which Kd [1] is on record?
Answer: The Kd was “Not Active”.

Question: For `CCN(CC)CCCC(C)Nc1c2ccc(Cl)cc2nc2ccc(OC)cc12` (centres undefined) [QUINACRINE], which Kd ([1]; read-out: Kd) is on record?
Answer: The Kd was 7550 nM.

Question: What about the IC50 [2] of the same compound?
Answer: The IC50 was 1050 to 1480 nM.
